Laboratory results published in ChEMBL document CHEMBL4177633 (Bioorg Med Chem, 2017).
Calls of active or inactive are those of the source. The calls are words filed in the database; no cut-off is given here.

Experiments:
[1] = molecular target: T1, Monoglyceride lipase (Homo sapiens, UniProt Q99685); assay: Inhibition of MAGL in human U937 cell homogenate assessed as decrease in [ethanolamine-1-3H]AEA levels preincubated for 30 mins followed by AEA addition measured after 15 mins by liquid scintillation counting method
T1 sequence (Q99685 whole entry): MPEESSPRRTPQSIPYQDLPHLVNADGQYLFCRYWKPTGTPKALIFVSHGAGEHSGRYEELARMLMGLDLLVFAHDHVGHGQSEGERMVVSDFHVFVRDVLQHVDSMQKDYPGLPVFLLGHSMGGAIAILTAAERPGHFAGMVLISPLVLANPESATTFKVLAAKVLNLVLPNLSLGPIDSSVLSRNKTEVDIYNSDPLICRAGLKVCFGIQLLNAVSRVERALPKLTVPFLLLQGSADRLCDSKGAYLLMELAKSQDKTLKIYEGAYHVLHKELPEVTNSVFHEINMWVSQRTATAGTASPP
Method in brief: (§1)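 U937 cell homogenate (100 μg) in 10 mM Tris-HCl, 1 mM EDTA, pH 8, 0.1% fatty acid-free BSA. Compound screened at 10 μM, 30 min at 37 °C. Then 100 nM AEA with 1 nM [ethanolamine-1-3H]AEA tracer added, 15 min at 37 °C. Stopped with ice-cold CHCl3:MeOH (1:1), centrifuged, tritium in aqueous phase counted by liquid scintillation. Data as mean with 95% CI, n = 3.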

[2] = molecular target: T2, Fatty-acid amide hydrolase 1 (Homo sapiens, UniProt O00519); assay: Inhibition of FAAH in human U937 cell homogenate assessed as decrease in [ethanolamine-1-3H]AEA levels preincubated for 30 mins followed by AEA addition measured after 15 mins by liquid scintillation counting method; method in brief: as §1
T2 sequence (O00519 whole entry): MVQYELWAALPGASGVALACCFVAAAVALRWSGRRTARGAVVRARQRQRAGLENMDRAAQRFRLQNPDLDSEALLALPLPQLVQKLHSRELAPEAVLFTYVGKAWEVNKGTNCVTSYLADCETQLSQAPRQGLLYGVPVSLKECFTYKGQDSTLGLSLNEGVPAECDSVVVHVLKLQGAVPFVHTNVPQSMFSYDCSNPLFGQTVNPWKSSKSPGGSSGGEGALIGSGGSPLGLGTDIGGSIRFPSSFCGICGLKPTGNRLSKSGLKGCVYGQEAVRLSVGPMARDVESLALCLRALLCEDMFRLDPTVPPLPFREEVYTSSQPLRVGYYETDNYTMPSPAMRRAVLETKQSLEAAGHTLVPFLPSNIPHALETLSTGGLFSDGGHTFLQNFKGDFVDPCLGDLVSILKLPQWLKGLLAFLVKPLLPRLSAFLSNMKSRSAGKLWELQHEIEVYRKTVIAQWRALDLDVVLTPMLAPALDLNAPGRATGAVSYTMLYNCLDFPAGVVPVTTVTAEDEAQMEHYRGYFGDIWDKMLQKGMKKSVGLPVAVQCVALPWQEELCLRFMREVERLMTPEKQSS

[3] = molecular target: T3, Fatty-acid amide hydrolase 1 (Homo sapiens) (UniProt O00519); assay: Inhibition of FAAH in human U937 cell homogenate assessed as decrease in [ethanolamine-1-3H]AEA levels up to 10 uM preincubated for 30 mins followed by AEA addition measured after 15 mins by liquid scintillation counting method; method in brief: as §1
T3 sequence (whole entry): T2 sequence (O00519 whole entry)

[4] = test system: U-937; assay: Inhibition of [ethanolamine-1-3H]AEA uptake in human U937 cell homogenate preincubated for 20 mins followed by AEA addition measured after 5 mins by scintillation counting method; type: functional, cell-based; conditions: in the assay text read “intact human U937 cells” for “human U937 cell homogenate”
Method in brief: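 Intact U937 cells (0.5 × 10^6) in serum-free medium. Preincubated 20 min at 37 °C with compound at a 10 μM screening concentration, then 5 min at 37 °C with 100 nM AEA plus 0.5 nM [ethanolamine-1-3H]AEA. Stopped on ice and by rapid filtration over GF/C filters presoaked in PBS/0.2% BSA. Washed with ice-cold PBS/1% fatty acid-free BSA, then scintillation counted.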

[5] = molecular target: T4, Monoglyceride lipase (Homo sapiens) (UniProt Q99685); assay: Inhibition of MAGL in human U937 cell homogenate assessed as decrease in [ethanolamine-1-3H]AEA levels up to 10 uM preincubated for 30 mins followed by AEA addition measured after 15 mins by liquid scintillation counting method; method in brief: as §1
T4 sequence (whole entry): T1 sequence (Q99685 whole entry)

[6] = molecular target: Cannabinoid receptor 2 (Homo sapiens, UniProt P34972); assay: Displacement of [3H]CP55,940 from human CB2 receptor expressed in CHO-K1 cell membranes after 1.5 hrs by liquid scintillation counting assay
Cannabinoid receptor 2, sequence (P34972 whole entry): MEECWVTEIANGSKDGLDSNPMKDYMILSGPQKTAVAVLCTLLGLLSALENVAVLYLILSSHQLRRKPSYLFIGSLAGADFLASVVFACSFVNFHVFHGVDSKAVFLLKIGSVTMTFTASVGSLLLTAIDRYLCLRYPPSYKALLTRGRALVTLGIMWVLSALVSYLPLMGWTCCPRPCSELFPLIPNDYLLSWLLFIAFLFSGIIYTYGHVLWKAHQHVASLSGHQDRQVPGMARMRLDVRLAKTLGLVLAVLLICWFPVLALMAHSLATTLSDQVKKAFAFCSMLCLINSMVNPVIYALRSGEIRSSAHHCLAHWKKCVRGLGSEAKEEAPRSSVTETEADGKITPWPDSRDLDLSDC

[7] = molecular target: T5, Cannabinoid receptor 1 (Homo sapiens, UniProt P21554); assay: Positive allosteric modulation of human CB1 receptor expressed in CHO-K1 cell membranes assessed as induction of [3H]CP55,940 binding at 100 uM after 1.5 hrs by liquid scintillation counting assay relative to control; type: functional
T5 sequence (P21554 whole entry): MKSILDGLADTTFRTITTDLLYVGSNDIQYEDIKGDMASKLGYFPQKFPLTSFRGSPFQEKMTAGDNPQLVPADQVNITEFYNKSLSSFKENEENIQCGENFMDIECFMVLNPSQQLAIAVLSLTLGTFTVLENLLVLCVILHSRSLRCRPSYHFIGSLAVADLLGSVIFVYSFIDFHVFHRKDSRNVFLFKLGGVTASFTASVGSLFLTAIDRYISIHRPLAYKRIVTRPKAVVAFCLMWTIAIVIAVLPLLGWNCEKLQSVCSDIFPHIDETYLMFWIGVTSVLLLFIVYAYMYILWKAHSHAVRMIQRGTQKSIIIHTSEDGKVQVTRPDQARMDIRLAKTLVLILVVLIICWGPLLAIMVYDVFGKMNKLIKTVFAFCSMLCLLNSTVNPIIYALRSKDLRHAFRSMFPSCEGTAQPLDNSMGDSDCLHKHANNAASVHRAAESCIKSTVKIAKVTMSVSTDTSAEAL

[8] = molecular target: T5, Cannabinoid receptor 1; assay: Positive allosteric modulation of human CB1 receptor expressed in CHO-K1 cell membranes assessed as induction of [3H]CP55,940 binding up to 10 uM after 1.5 hrs by liquid scintillation counting assay; type: functional
[9] = molecular target: T5, Cannabinoid receptor 1; assay: Positive allosteric modulation of human CB1 receptor expressed in CHO-K1 cell membranes assessed as induction of [3H]CP55,940 binding after 1.5 hrs by liquid scintillation counting assay; type: functional
[10] = molecular target: T5, Cannabinoid receptor 1; assay: Negative allosteric modulation of human CB1 receptor expressed in HEK293 cells assessed as inhibition of 33 nM CP55,940-induced SRE transcriptional activity after 5 hrs by luciferase reporter gene assay; type: functional, cell-based

Structure (SMILES)	IC50 [1] [µM]	IC50 [2] [µM]	inhibition [3]	IC50 [4] [µM]	inhibition [5]	Ki [6] [µM]	Activity [7] [%]	Activity [8]	EC50 [9] [µM]	IC50 [10] [nM]	Activity [9]
O=C(Cc1ccc(Cl)cc1)Nc1cccc(-c2cccc(N3CCCC3)c2)c1	> 10	> 10	inactive	> 10	inactive	> 100	10	Active	> 10	1900	–
O=C(Nc1ccc(Cl)cc1)Nc1cccc(Nc2cccc(N3CCCC3)c2)c1	> 10	> 10	inactive	> 10	inactive	> 100	–	–	13.5	9600	–
O=C(Nc1ccc(Cl)cc1)Nc1cccc(-c2cccc(N3CCCC3)c2)c1	> 10	> 10	inactive	> 10	inactive	49.8	–	–	0.043	290	Dose-dependent effect

More lines, now with the values ahead:

IC50 [1] [µM]	IC50 [2] [µM]	inhibition [3]	IC50 [4] [µM]	inhibition [5]	Ki [6] [µM]	Activity [7] [%]	Activity [8]	EC50 [9] [µM]	IC50 [10] [nM]	Activity [9]	Structure (SMILES)
> 10	> 10	inactive	> 10	inactive	52.6	–	–	–	–	–	O=C(Nc1ccc(Cl)cc1)Nc1cccc(Nc2cccc(N3CCCC3)n2)c1
–	2.1	–	> 10	inactive	> 10	–	–	–	–	–	O=C(Nc1ccc(Cl)cc1)Nc1cccc(-c2cccc(N3CCCC3)n2)c1
